Source: ChEMBL document CHEMBL3244172, “Easily hydrolyzable, water-soluble derivatives of (+/-)-alpha-5-[1-(indol-3-yl)ethyl]-2-methylamino-delta2-thiazoline-4-one, a novel antiviral compound” (J Med Chem, 1979)

Columns and labels:
Influenza A virus [1] = test: (§1) Antiviral activity against Influenza A virus Port Chalmers/1/73 (H3N2) infected in ferret assessed as reduction in viral excretion by measuring hemagglutination units per ml at 13 mg/kg administered intranasally 7 times on day 0 and 9 times on day 1 to day 3 measured on day 4 relative to untreated control; format: functional
Outline: (§2)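 Ferrets (700–1500 g, groups of three, untreated control group) were infected intranasally on day 0. Unanaesthetized animals received 0.2 mL of a 50 mg/mL solution in distilled water intranasally, from 2 h post-infection, hourly: 7 doses on day 0 and 9 daily on days +1 to +3. Nasal washings were titrated for hemagglutination with 0.5% washed chicken erythrocytes (HAU/mL) on days +2 to +4.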

Influenza A virus [2] = test: as §1, with “day 2” for “day 3”, “day 2” for “day 4”; format: functional; outline: as §2
[3] = Stability in unbuffered aqueous solutions at pH >6 assessed as compound decarboxylation; format: physicochemical
Mustela putorius furo [4] = test: Toxicity in ferret infected with Influenza A virus Port Chalmers/1/73 (H3N2) assessed as change in body weight at 8 mg/kg administered intranasally 7 times on day 0 and 9 times on day 1 to day 3 measured after 7 days relative to untreated control; format: organism-based; design: dose 8 mg/kg; settings: in vivo, inhaled_or_intranasal, 168 h
Outline: (§3)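 Infected ferrets (700–1500 g, groups of three, untreated controls) were dosed intranasally each hour with 0.2 mL of a 50 mg/mL solution in distilled water: 7 doses on day 0 and 9 on days +1 to +3. Body weight was recorded throughout and expressed as % change.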

Mustela putorius furo [5] = test: Toxicity in ferret infected with Influenza A virus Port Chalmers/1/73 (H3N2) assessed as change in body weight at 13 mg/kg administered intranasally 7 times on day 0 and 9 times on day 1 to day 3 measured after 7 days relative to untreated control; format: organism-based; design: dose 13 mg/kg; settings: in vivo, inhaled_or_intranasal, 168 h; outline: as §3
Influenza A virus [6] = test: as §1, with “at 16” for “at 13”, “day 2” for “day 3”, “day 2” for “day 4”; format: functional; outline: as §2
Influenza A virus [7] = test: as §1, with “at 8” for “at 13”, “day 2” for “day 3”, “day 2” for “day 4”; format: functional; outline: as §2
Influenza A virus [8] = test: as §1, with “16” for “13”, “3” for “4”; format: functional; outline: as §2
Influenza A virus [9] = test: as §1, with “16” for “13”; format: functional; outline: as §2
[10] = Stability in unbuffered aqueous solutions at pH >6 assessed as compound hydrolysis; format: physicochemical; settings: unbuffered aqueous solution
Mustela putorius furo [11] = test: Toxicity in ferret infected with Influenza A virus Port Chalmers/1/73 (H3N2) assessed as change in body weight at 16 mg/kg administered intranasally 7 times on day 0 and 9 times on day 1 to day 3 measured after 7 days relative to untreated control; format: organism-based; design: dose 16 mg/kg; settings: in vivo, inhaled_or_intranasal, 168 h; outline: as §3
Influenza A virus [12] = test: as §1, with “3” for “4”; format: functional; outline: as §2
[13] = Solubility in water; format: physicochemical; settings: buffer
Influenza A virus [14] = test: as §1, with “8” for “13”; format: functional; outline: as §2
Influenza A virus [15] = test: Antiviral activity against Influenza A virus Port Chalmers/1/73 (H3N2) infected in ferret assessed as reduction in rectal temperature at 8 to 16 mg/kg administered intranasally 7 times on day 0 and 9 times on day 1 to day 3 relative to untreated control; format: functional; settings: dose mg/kg 8-16
Outline: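 Infected ferrets (700–1500 g, groups of three, untreated controls) received hourly intranasal 0.2 mL of a 50 mg/mL aqueous solution: 7 doses on day 0 and 9 on days +1 to +3. Rectal temperature was recorded and readings >39.5 °C and >40.0 °C were counted on days +1 to +4.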

## CNC1=NC(=O)C(C(C)c2cn(C(=O)OCC(C)(C)N(C)C)c3ccccc23)S1.Cl (racemic)
Influenza A virus [1]
  Activity: <4 HAU/ml
Influenza A virus [2]
  Activity: <4 HAU/ml
[3]
  Stability: Unstable
Mustela putorius furo [4]
  Activity: -0.4%
Mustela putorius furo [5]
  Activity: -3.3%
Influenza A virus [6]
  Activity: <4 HAU/ml
Influenza A virus [7]
  Activity: <4 HAU/ml
Influenza A virus [8]
  Activity: <4 HAU/ml
Influenza A virus [9]
  Activity: <4 HAU/ml
[10]
  Stability: Unstable
Mustela putorius furo [11]
  Activity: -3.2%
Influenza A virus [12]
  Activity: <4 HAU/ml
[13]
  solubility: soluble
Influenza A virus [14]
  Activity: <4 HAU/ml
Influenza A virus [15]
  T: >40 °C
